Screens from PubChem BioAssay.
An excerpt weighted towards active compounds, which were near 4.1% of everything screened.
KCNQ1 act: potentiates or activates the human KCNQ1 potassium channel; 310,000 compounds, 0.35% hits; AID 2648; B-score at 10 µM; CHO-K1 KCNQ1, thallium flux FluxOR fluorescence; active compounds read high;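 active means fluorescence ratio B-score, a plate-corrected score, at least three library SD, with initial intensity B-score within 5 SD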
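Assay system: stable KCNQ1 CHO-K1 line; medium: assay buffer, equal DMSO in all wells; timing: 90 min dye loading and 20 min compound exposure, both at room temperature; technique: kinetic FluxOR thallium fluorescence, 10-s 1-Hz baseline, 110-s post-stimulus read; read-out basis: B score of baseline-normalized fluorescence ratio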
KCNQ1 inh: human KCNQ1 channel inhibition; CHO-K1 KCNQ1, FluxOR thallium flux fluorescence; active compounds read high; 310,000 compounds, 1.3% hits; B-score at 10 µM; P51787;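 active means compounds whose thallium flux B-score, printed positive for inhibition, exceeds three library SD while starting fluorescence stays within three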;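 further: channel opened by potassium depolarization with thallium stimulus after 20 min compound exposure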
Cl transport mod: modulates chloride dependent transport by human KCC2 | 190,000 compounds, 2.2% hits | KCC2 cells, thallium flux FluoZin-2 fluorescence | AID 1456 | B-score of Tl+ flux slope (higher = more flux/activation; lower = inhibition) at 10 µM;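 active means thallium flux slope and its plate-corrected score both differing from the plate sample mean at a set confidence after two filtering rounds, in either direction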;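 further: slope of fluorescence scaled to starting intensity during 10 to 20 s after thallium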
KCNK3 inh: human KCNK3 channel inhibition, primary screen | B-score at 10 µM | CHO-KCNK3 thallium flux, FluxOR fluorescence; active compounds read low | O14649 | 340,000 compounds, 0.84% hits | AID 602410;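 active means B-score under library mean minus 4 SD, starting fluorescence ratio at most library mean plus 5 SD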;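 further: more negative B-score means stronger inhibition of thallium flux through KCNK3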
Target sequence (O14649 whole entry, looked up): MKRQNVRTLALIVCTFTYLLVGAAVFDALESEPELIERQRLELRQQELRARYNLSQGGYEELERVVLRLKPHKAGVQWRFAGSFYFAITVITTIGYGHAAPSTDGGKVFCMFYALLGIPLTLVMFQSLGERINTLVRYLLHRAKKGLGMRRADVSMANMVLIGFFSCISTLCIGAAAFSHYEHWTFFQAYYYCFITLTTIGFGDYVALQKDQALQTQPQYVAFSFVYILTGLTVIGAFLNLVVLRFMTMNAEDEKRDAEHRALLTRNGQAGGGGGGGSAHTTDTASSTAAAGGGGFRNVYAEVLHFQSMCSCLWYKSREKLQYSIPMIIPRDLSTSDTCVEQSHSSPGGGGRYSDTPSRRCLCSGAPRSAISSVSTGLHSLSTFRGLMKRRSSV
KCNK9 inh: blocks the human KCNK9 two-pore domain potassium channel | HEK293 KCNK9, FluxOR thallium flux fluorescence; active compounds read low | B-score at 10 µM | Q9NPC2 | 310,000 compounds, 1.2% hits;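 active means ratio B-score over 3 SD below the library mean, with starting fluorescence within 5 SD of its mean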;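 further: negative B-score means less thallium flux so channel inhibition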
hERG rescue: hERG (human) protection from proarrhythmic block; Q12809; CHO-hERG, FluxOR thallium flux, dofetilide IC70 present; activation (rescue from dofetilide block), less the hit threshold, % at 10 µM; 310,000 compounds, 0.51% hits; AID 1511;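 active means activation above the mean of controls blocked by dofetilide plus 5 SD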;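 further: thallium influx through hERG after potassium depolarization seen as dye fluorescence rise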
An asterisk follows results filed as active; i = inactive; x = no result given.

SMILES	KCNQ1 act	KCNQ1 inh	Cl transport mod	KCNK3 inh	KCNK9 inh	hERG rescue
O=C(N/N=C/c1ccccn1)c1[nH]c2ccc([N+](=O)[O-])cc2c1-c1ccccc1	i	10*	2.7	i	i	-19
COc1ccc(-n2cc(-c3ccccc3)[n+]3c2CCCCC3)cc1	i	i	-0.043	i	i	-17
Cc1ccc(-c2csc3ncnc(N4CCN(c5ccccc5O)CC4)c23)cc1	i	i	x	i	i	-11
COC(=O)[C@H](CC(C)C)NC(=O)Cn1cnc2c(SC)nc(N)nc21	x	x	x	i	x	x
CCC(C(=O)OCC(=O)N(CC)c1c(N)n(Cc2ccccc2)c(=O)[nH]c1=O)c1ccccc1 (stereo not given)	x	x	x	i	x	x
Cc1ccc(C(=O)NNC(=S)NC(=O)c2ccc(Cl)cc2Cl)cc1	i	i	59*	i	i	-9
CCCn1c(NC(=O)c2ccccc2)nc2ccccc21	i	i	9.9*	i	i	-6
CCCn1nc(NC(=O)c2cccs2)c2cc3cc(C)ccc3nc21	i	i	-0.77	i	-7.1*	-19
O=C(/C=C/c1ccc([N+](=O)[O-])cc1)NCCOc1ccc(F)cc1	i	i	-3.3	i	i	5.5*
O=C(Nc1cccc(-c2csc(Nc3cccc(C(F)(F)F)c3)n2)c1)c1ccccc1	i	i	-0.054	i	i	-6
Cc1ccc(CSCC(=O)N2CCOCC2)cc1	i	i	x	i	i	-11
Cc1ccccc1CS(=O)(=O)c1nnc([C@H](Cc2ccccc2)NC(=O)OC(C)(C)C)o1	12*	i	x	i	i	-15
COc1cc2c(cc1OC)CN(C(=O)c1ccc(Cl)c(S(=O)(=O)N3CCCC3)c1)CC2	x	x	x	-8.7*	x	x
COc1ccc(CCCC(=O)NCCc2ccccc2)cc1	i	i	x	i	i	-1
O=C(Nc1ccc(Nc2ccccc2)cc1)c1ccc(Cl)cc1	i	i	x	i	i	-2
CCCCC(CC)CN1C(=O)/C(=C/c2ccncc2)SC1=S (stereo not given)	i	7*	0.16	i	i	-3
CC(C)Cn1c(=O)c(C2=NS(=O)(=O)c3ccccc3N2)c(O)c2ccccc21	x	x	8.8*	x	x	x
CCOc1cccc(C(=O)Nc2ccccc2C(=O)N2CCN(C)CC2)c1	i	i	x	i	i	-3
O=C(NC(=S)Nc1ccc(N2CCOCC2)c(Cl)c1)c1sc2ccccc2c1Cl	21*	i	2.8	i	i	21*
OC(CCc1cccc(Cl)c1)c1cccs1 (stereo not given)	i	i	x	i	i	-7
O=[N+]([O-])c1ccc(O)c(/C=N/n2c(-c3ccccc3)n[nH]c2=S)c1	i	7*	x	i	i	-26
COc1cccc(-c2nc(CS(=O)(=O)CC(=O)Nc3ccccc3Cl)c(C)o2)c1	i	i	x	i	i	-7
CN1CCCN(C(c2ccccc2)c2ccc(Cl)cc2)CC1 (stereo not given)	i	i	0.63	i	i	-14
COc1ccc(CCC(C)Nc2cccc(F)c2)cc1 (stereo not given)	i	i	1.2	i	-6.6*	-8
CN(c1ccccc1)S(=O)(=O)c1ccc(Cl)c(C(=O)Nc2nc3ccccc3[nH]2)c1	i	i	-4.4	i	-7.1*	-6
NC(=O)c1ccccc1NC(=O)c1ccc2c(c1)OCO2	i	i	x	i	i	-3
COc1ccc(-c2[nH]ncc2/C=N\NC(=O)c2cccs2)cc1OC	i	i	x	i	i	-20
